Source: PMC4878412 (Cancer chemotherapy and pharmacology, 2015)

Legend:
DDX3 = conditions: ref [1]; cited from earlier work
[1] = ref [1]; cited from earlier work
[2] = free RK-33; no method in this paper, no reference given; cited from earlier work
[3] = ref [1]; cited from earlier work; remark: listed apart in the source
[4] = In vivo retention of RK-33 in plasma, liver and lungs 48 h after administration; conditions: mice, 48 h after intraperitoneal injection of 0.80 mg free RK-33
How it was run: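 Female athymic NCr-nu/nu mice (4–5 weeks, three animals) got free test compound 0.8 mg i.p. and were killed at 48 h. Blood was drawn intracardially into heparin tubes and spun at 8000 rpm for 5 min. Liver and lungs were weighed and homogenised in 3 volumes cold PBS. Plasma or homogenate (0.1 mL) was extracted with 1 mL chloroform/isopropanol (1:1), shaken 3 min and centrifuged.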

## RK-33
DDX3
  Inhibition of DDX3 (in words): effectively inhibits
[1]
  Toxicity in mice (in words): little or no toxicity
[2]
  Systemic half-life (t½): 7.3 h
[3]
  Cell cycle effect (in words): induce G1 arrest
[4]
  RK-33 in liver: < 1 µg/mL
  RK-33 in lungs: < 1 µg/mL
  RK-33 in plasma: < 1 µg/mL
